Among the data in ChEMBL document CHEMBL1821688, “Synthesis and biological evaluation of (±)-3-(2-(2-fluorobenzyloxy) naphthalen-6-yl)-2-aminopropanoic acid derivatives as novel PTP1B inhibitors” (Eur J Med Chem, 2011) are inhibition, IC50 and Ratio IC50 values, retold here.

Experiment [1] addresses Receptor-type tyrosine-protein phosphatase F (Homo sapiens) (UniProt P10586). Nature of the experiment: Inhibition of human recombinant LAR at 20 ug/mL.
Experiment [2] addresses T1, Tyrosine-protein phosphatase non-receptor type 1 (Homo sapiens, UniProt P18031).
T1 sequence (P18031 whole entry): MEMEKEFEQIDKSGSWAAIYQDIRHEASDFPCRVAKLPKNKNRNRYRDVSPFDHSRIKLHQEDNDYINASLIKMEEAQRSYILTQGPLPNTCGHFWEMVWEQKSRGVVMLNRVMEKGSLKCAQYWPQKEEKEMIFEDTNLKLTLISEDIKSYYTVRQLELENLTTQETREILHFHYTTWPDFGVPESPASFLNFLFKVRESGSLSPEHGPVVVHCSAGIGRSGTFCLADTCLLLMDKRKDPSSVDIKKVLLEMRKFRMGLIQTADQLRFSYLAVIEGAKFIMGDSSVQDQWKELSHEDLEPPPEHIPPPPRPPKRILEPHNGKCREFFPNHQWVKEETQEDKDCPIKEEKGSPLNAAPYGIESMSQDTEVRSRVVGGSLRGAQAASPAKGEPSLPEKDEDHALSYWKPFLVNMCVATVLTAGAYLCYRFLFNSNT
Nature of the experiment: Inhibition of PTP1B using p-nitrophenyl phosphate as substrate. In a few lines: (§1)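 IC50 values were obtained by regression analysis and reported as mean ± SD of three replicate determinations.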

Experiment [3] concerns the target T2, Tyrosine-protein phosphatase non-receptor type 1 (Homo sapiens) (UniProt P18031).
T2 sequence (whole entry): T1 sequence (P18031 whole entry)
As to conditions: 2.5 to 10 uM.

The target in experiment [4] is T3, Tyrosine-protein phosphatase non-receptor type 6 (Homo sapiens, UniProt P29350). Put plainly: Inhibition of human recombinant SHP1 in Tris buffer at pH 8 using OMPF as substrate. In a few lines:
as §1

The target of experiment [5] is T4, M-phase inducer phosphatase 2 (Homo sapiens, UniProt P30305).
T4 sequence (P30305 whole entry): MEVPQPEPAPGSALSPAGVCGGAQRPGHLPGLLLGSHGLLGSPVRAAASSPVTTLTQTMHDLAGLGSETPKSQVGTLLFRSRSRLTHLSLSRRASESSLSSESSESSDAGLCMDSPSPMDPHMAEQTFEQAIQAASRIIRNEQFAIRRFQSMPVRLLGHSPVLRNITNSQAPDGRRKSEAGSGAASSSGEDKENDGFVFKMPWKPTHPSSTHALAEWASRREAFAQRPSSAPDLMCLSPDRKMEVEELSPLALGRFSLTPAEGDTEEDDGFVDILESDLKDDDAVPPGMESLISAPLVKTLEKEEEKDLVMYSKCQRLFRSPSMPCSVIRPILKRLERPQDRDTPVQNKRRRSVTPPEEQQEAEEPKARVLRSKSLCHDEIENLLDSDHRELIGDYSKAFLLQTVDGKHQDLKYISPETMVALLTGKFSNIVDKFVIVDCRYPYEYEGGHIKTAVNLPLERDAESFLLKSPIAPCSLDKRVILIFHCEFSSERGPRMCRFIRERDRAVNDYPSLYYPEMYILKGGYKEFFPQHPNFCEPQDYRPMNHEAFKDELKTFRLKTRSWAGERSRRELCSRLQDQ
Put plainly: Inhibition of human recombinant CDC25B. In a few lines: as §1

The nature of experiment [6]: Selectivity ratio of IC50 for TCPTP to IC50 for PTP1B.
Experiment [7] deals with Receptor-type tyrosine-protein phosphatase alpha (Homo sapiens) (UniProt P18433). Put plainly: Inhibition of human recombinant PTPalpha at 20 ug/mL.
Sequence of Receptor-type tyrosine-protein phosphatase alpha (Homo sapiens) (P18433 20-802 limits assumed): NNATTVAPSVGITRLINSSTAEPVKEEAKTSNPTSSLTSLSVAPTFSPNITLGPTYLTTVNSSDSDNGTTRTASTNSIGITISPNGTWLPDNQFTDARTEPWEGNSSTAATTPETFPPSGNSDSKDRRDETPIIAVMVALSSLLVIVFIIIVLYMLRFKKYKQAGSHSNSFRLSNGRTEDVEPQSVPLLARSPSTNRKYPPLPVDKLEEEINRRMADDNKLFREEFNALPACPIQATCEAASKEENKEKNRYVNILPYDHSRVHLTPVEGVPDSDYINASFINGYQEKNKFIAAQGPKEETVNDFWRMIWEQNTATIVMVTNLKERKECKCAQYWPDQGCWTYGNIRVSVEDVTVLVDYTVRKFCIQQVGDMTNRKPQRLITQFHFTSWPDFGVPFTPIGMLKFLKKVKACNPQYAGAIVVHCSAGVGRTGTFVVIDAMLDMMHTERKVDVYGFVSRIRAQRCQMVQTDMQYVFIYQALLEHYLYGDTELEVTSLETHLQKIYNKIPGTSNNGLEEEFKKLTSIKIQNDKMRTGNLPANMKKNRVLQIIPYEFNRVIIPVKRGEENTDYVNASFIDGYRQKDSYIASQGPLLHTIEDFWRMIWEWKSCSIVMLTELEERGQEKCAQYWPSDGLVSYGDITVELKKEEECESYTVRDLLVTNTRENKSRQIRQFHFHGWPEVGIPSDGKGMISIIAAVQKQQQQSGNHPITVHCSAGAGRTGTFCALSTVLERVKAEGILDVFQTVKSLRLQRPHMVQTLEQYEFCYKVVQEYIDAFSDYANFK
Experiment [8] deals with T5, Tyrosine-protein phosphatase non-receptor type 2 (Homo sapiens, UniProt P17706).
T5 sequence (P17706 whole entry): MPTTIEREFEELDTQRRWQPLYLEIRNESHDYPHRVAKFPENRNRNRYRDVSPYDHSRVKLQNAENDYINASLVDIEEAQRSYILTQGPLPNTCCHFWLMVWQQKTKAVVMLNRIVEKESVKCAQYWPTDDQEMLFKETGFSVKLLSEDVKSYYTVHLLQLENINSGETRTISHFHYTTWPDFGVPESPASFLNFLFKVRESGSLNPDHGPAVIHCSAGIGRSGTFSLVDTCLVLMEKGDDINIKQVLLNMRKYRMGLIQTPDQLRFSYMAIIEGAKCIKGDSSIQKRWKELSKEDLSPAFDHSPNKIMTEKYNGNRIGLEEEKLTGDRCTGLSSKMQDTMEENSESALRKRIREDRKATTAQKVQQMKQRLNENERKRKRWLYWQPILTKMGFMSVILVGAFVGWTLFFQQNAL
Put plainly: Inhibition of TCPTP. In a few lines: as §1

Experiment [9] addresses T2, Tyrosine-protein phosphatase non-receptor type 1 (Homo sapiens). The settings on record: 2.5 to 10 uM. This is another data set of the same source.
The target of experiment [10] is T3, Tyrosine-protein phosphatase non-receptor type 6. Nature of the experiment: Inhibition of human recombinant SHP1 in Tris buffer of pH 8 at 20 ug/mL.

Active and inactive are the calls of the source. No cut-off for these calls is given here.

T3 sequence (P29350 whole entry): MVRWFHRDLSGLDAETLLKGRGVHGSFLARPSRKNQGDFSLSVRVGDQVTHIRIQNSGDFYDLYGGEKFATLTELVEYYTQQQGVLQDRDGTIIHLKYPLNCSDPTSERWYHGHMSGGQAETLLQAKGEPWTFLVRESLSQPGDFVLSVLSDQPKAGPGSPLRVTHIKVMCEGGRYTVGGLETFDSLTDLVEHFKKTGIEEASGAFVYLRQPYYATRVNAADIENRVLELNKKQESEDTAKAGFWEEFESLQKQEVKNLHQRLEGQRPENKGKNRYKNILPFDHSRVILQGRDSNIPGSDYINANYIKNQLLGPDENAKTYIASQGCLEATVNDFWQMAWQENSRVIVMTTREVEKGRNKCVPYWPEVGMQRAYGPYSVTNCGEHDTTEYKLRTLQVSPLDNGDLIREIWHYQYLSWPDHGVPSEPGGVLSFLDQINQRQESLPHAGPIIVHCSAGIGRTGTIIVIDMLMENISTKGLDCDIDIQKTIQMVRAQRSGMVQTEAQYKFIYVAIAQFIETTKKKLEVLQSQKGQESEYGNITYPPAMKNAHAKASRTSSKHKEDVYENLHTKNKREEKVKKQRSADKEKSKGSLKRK
Sequence of Receptor-type tyrosine-protein phosphatase F (Homo sapiens) (P10586 whole entry): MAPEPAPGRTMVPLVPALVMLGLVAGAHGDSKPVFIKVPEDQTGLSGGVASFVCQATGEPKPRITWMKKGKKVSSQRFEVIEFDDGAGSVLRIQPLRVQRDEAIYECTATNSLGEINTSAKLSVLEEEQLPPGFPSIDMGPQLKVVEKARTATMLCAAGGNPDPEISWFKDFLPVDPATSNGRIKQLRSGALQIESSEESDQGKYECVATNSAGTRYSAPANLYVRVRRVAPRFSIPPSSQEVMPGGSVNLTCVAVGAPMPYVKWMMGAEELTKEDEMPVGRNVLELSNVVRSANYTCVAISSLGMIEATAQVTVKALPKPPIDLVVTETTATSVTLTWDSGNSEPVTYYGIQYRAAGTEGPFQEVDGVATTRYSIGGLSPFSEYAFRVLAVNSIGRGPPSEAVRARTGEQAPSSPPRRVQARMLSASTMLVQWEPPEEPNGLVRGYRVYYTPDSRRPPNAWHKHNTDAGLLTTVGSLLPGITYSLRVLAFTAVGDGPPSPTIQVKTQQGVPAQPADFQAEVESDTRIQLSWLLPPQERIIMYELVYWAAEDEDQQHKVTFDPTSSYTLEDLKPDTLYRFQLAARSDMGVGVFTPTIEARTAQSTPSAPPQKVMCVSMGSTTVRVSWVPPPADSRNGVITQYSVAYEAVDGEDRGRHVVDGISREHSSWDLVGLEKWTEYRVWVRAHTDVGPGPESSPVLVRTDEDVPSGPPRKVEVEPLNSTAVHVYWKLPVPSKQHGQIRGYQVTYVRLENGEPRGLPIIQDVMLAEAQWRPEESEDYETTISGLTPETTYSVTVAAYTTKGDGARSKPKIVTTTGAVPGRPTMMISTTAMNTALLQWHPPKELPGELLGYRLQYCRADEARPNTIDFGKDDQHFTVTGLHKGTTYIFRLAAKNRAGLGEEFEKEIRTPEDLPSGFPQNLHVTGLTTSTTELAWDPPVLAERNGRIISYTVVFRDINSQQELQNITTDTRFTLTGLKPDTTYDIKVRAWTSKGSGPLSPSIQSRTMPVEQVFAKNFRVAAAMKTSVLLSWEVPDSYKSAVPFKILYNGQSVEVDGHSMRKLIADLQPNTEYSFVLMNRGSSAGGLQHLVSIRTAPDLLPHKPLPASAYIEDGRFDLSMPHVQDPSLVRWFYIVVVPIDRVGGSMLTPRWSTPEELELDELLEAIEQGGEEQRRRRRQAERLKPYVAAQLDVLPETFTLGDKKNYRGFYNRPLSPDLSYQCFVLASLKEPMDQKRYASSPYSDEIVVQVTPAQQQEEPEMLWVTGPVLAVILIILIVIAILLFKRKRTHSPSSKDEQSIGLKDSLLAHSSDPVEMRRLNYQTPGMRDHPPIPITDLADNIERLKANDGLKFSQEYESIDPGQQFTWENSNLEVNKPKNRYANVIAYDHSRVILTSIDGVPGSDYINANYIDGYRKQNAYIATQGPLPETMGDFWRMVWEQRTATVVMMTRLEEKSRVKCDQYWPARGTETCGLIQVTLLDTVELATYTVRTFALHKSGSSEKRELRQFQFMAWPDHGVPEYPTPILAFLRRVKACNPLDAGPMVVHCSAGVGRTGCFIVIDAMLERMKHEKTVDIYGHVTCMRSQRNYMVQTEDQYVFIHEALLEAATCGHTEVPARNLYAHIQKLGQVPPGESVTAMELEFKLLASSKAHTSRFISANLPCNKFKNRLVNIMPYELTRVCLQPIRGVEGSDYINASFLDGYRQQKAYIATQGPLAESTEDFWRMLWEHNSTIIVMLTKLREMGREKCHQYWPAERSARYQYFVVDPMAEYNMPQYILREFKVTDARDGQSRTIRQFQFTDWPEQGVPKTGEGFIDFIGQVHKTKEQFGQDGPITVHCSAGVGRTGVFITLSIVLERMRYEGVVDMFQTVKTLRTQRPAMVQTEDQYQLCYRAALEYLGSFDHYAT

For the molecule `O=C(/C=C/c1ccccc1Cl)NC(Cc1ccc2cc(OCc3ccccc3F)ccc2c1)C(=O)O` (racemic), the inhibition result in [1] and in [7] was “inactive” in each case. Besides, the half-maximal inhibitory concentration (IC50) (in general, the midpoint of a concentration-inhibition curve) is 1.25 µM in experiment [2], 2.43 µM in [4], 3.08 µM in experiment [5] and 3.84 µM in experiment [8]. In addition, the inhibition entry in [3] was “Active”. Besides, the Ratio IC50 in experiment [6] came out at 3. Further, the inhibition entry in experiment [9] is “tde”.

Turning to `COc1ccc(/C=C/C(=O)NC(Cc2ccc3cc(OCc4ccccc4F)ccc3c2)C(=O)O)cc1OC` (racemic), the inhibition result in experiment [1], in experiment [7] and in experiment [10] was “inactive” throughout. The half-maximal inhibitory concentration (IC50) worked out at 4.45 µM in experiment [2], 7.04 µM in experiment [5] and 9.49 µM in [8]. In [6], the Ratio IC50 turned out to be 1.

On to `Cc1ccc(/C=C/C(=O)NC(Cc2ccc3cc(OCc4ccccc4F)ccc3c2)C(=O)O)cc1` (racemic), for which the inhibition result in [1], in experiment [7] and in experiment [10] was “inactive” throughout. Also, the figures for the IC50 in experiment [2], in experiment [5] and in [8] were 6.48 µM, 11.6 µM and 18.2 µM, respectively. The Ratio IC50 in [6] turned out to be 1.
